Data on four compounds can be found in ChEMBL document CHEMBL4393661, “PRODRUGS FOR NITROREDUCTASE BASED CANCER THERAPY- 2: Novel amide/Ntr combinations targeting PC3 cancer cells” (Eur J Med Chem, 2019).

By Km is commonly meant the substrate concentration at which the rate is half of its maximum. As a reminder, the half-life is how long it takes for the measured level to halve. Usually pIC50 stands for the IC50 on a negative log10 scale, so that one unit is a factor of ten.

For series [1], the target named is T1, Escherichia coli nitroreductase nfsB (oxygen-insensitive NAD(P)H nitroreductase) (Escherichia coli K-12, UniProt P38489).
T1 sequence (P38489 whole entry): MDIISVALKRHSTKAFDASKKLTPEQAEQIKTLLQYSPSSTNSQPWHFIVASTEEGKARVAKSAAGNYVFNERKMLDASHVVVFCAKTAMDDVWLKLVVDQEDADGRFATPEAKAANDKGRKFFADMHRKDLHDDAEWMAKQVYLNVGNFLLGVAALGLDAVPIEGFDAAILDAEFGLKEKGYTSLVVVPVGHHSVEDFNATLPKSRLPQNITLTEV
The series is described as follows: Substrate activity at Escherichia coli nitroreductase nfsB assessed as Km using NADH as cofactor in Tris-Cl buffer at pH 7.5 by spectrophotometric method. Format: ADME.

The target in series [2] is T2, Putative nitroreductase (Staphylococcus saprophyticus subsp. saprophyticus (strain ATCC 15305 / DSM20229 / NCIMB 8711 / NCTC 7292 / S-41), UniProt Q4A0P1).
T2 sequence (Q4A0P1 whole entry): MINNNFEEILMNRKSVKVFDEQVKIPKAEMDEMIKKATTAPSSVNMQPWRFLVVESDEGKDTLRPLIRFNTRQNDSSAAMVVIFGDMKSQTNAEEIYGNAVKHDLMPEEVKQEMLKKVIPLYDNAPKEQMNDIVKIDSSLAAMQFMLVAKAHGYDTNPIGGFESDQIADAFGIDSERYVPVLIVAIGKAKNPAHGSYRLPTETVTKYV
The series is described as follows: Substrate activity at Staphylococcus saprophyticus nitroreductase assessed as Kcat using NADPH as cofactor in presence of Tris-Cl buffer at pH 7.5 by spectrophotometric method. The class given is ADME. Summed up:
(§1)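 Michaelis–Menten parameters for recombinant Ssap-NtrB were measured spectrophotometrically at 25 °C in 25 mM Tris-Cl buffer pH 7.5 containing 5% DMSO as cosolvent.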

Series [3] has as its target T3, Staphylococcus saprophyticus nitroreductase (Staphylococcus saprophyticus subsp. saprophyticus (strain ATCC 15305 / DSM20229 / NCIMB 8711 / NCTC 7292 / S-41), UniProt Q4A0P1).
T3 sequence (Q4A0P1 whole entry): T2 sequence (Q4A0P1 whole entry)
The series can be described thus: Substrate activity at Staphylococcus saprophyticus nitroreductase assessed as Km using NADPH as cofactor in presence of Tris-Cl buffer at pH 7.5 by spectrophotometric method. The class given is ADME. In short, it runs like this: as §1

In series [4] the target is T4, Oxygen-insensitive NAD(P)H nitroreductase (Escherichia coli K-12, UniProt P38489).
T4 sequence (P38489 whole entry): T1 sequence (P38489 whole entry)
The series can be described thus: Substrate activity at Escherichia coli nitroreductase nfsB assessed as ratio of Kcat/Km using NADH as cofactor in Tris-Cl buffer at pH 7.5 by spectrophotometric method. The class given is ADME.

The target of series [5] is T2, Putative nitroreductase. The series can be described thus: Substrate activity at Staphylococcus saprophyticus nitroreductase assessed as ratio of Kcat/Km using NADPH as cofactor in presence of Tris-Cl buffer at pH 7.5 by spectrophotometric method. The class given is ADME. Summed up: as §1
Series [6] addresses T4, Oxygen-insensitive NAD(P)H nitroreductase. The series is described as follows: Substrate activity at Escherichia coli nitroreductase nfsB assessed as ratio of Kcat/Km up to 80 mM using NADH as cofactor relative to CB1954/NfsB. Format: ADME.
The target of series [7] is T2, Putative nitroreductase. The series is described as follows: Prodrug conversion assessed as Staphylococcus saprophyticus nitroreductase mediated P5 metabolite formation in presence of FDH cofactor regeneration system at 100 uM by HPLC analysis. Particulars: isolated protein. Format: ADME. Summed up:
(§2)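 This was a coupled regeneration reaction: 100 µM substrate in Tris/Cl pH 7.5 with 5–15% DMSO, plus 100 µM NADH, 10 µM NAD+, 0.1 mg/mL BSA, 200 µM sodium formate, 30 µg/mL Ssap-NtrB and 30 µg/mL Candida methylica FDH, at 25 °C. Aliquots were taken over time, quenched 1:1 with cold acetonitrile and analysed by C18 HPLC using program II (20→80→20% ACN). Peak areas were read at 254 and 340 nm.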

Series [8] in a line: Cytotoxicity against human PC3 cells assessed as cell viability at 9 to 150 uM measured after 48 hrs by MTT assay relative to control. Format: cell-based, PC-3. Particulars: read-out: Activity. Summed up: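 They were treated for 48 h at 9, 18, 39, 78 and 150 µM, with 1% DMSO as vehicle control. Viability was read by MTT at 550 nm.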
(Tetrazolium dyes change colour on reduction, which living cells bring about.)

Series [9] concerns the target T3, Staphylococcus saprophyticus nitroreductase. The series is described as follows: Substrate activity at Staphylococcus saprophyticus nitroreductase expressed in Escherichia coli assessed as half life […] at 150 uM by HPLC analysis (0 to 5 mins at 20 % ACN, 15 to 22 min at 80% ACN, 27-32 AT 20% ACN). The class given is ADME.
For series [10], the target named is T2, Putative nitroreductase. The series is described as follows: Substrate activity at Staphylococcus saprophyticus nitroreductase expressed in Escherichia coli assessed as retention time in the presence of NADPH at 150 uM by HPLC analysis (0 to 5 mins at 20% ACN, 25 to 35 min at 80% ACN, 40 to 45 min at 20% ACN). Format: ADME.
Series [11] deals with T2, Putative nitroreductase. The series is described as follows: Prodrug conversion assessed as Staphylococcus saprophyticus nitroreductase mediated P2 metabolite formation in presence of FDH cofactor regeneration system at 100 uM by HPLC analysis. The following applies: isolated protein. The class given is ADME. Summed up: as §2
Series [12] deals with T2, Putative nitroreductase. The series can be described thus: Substrate activity at Staphylococcus saprophyticus nitroreductase expressed in Escherichia coli assessed as retention time […] at 150 uM by HPLC analysis (0 to 5 mins at 20 % ACN, 15 to 22 min at 80% ACN, 27-32 AT 20% ACN). The class given is ADME.
The target of series [13] is T2, Putative nitroreductase. The series can be described thus: Prodrug conversion assessed as Staphylococcus saprophyticus nitroreductase mediated P4 metabolite formation in presence of FDH cofactor regeneration system at 100 uM by HPLC analysis. Particulars: isolated protein. Format: ADME. Summed up: as §2
The target of series [14] is T2, Putative nitroreductase. The series is described as follows: Prodrug conversion assessed as Staphylococcus saprophyticus nitroreductase mediated P3 metabolite formation in presence of FDH cofactor regeneration system at 100 uM by HPLC analysis. Format: ADME. The following applies: isolated protein. Summed up:
as §2

A short description of series [15]: Cytotoxicity against human HUVEC cells assessed as cell viability at 9 to 150 uM measured after 48 hrs by MTT assay relative to control. Format: cell-based. Particulars: read-out: Activity. In short, it runs like this:
(§3)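 Hep3B and HUVEC cells were grown in high-glucose medium with 10% heat-inactivated FBS and 2 mM glutamine at 37 °C in 5% CO2. Cells were seeded at 5x10^4 per well and left 24 h to attach. They were then exposed for 48 h to 150, 75, 39, 19 and 9 µM, with 1% DMSO as vehicle control. Viability was read by MTT at 550 nm as (OD sample/OD control)×100.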

For series [16], the target named is T3, Staphylococcus saprophyticus nitroreductase. The series is described as follows: Substrate activity at Staphylococcus saprophyticus nitroreductase expressed in Escherichia coli assessed as half life in the presence of NADPH at 150 uM by HPLC analysis (0 to 5 mins at 20% ACN, 25 to 35 min at 80% ACN, 40 to 45 min at 20% ACN). The class given is ADME.
Series [17] deals with T2, Putative nitroreductase. The series can be described thus: Prodrug conversion assessed as Staphylococcus saprophyticus nitroreductase mediated P1 metabolite formation in presence of FDH cofactor regeneration system at 100 uM by HPLC analysis. The class given is ADME. The following applies: isolated protein. In short, it runs like this: as §2
Series [18] in a line: Cytotoxicity against human Hep3B cells assessed as cell viability at 9 to 150 uM measured after 48 hrs by MTT assay relative to control. The class given is cell-based, Hep 3B2. Particulars: read-out: Activity. Summed up: as §3
In series [19] the target is T2, Putative nitroreductase. The series can be described thus: Prodrug conversion assessed Staphylococcus saprophyticus nitroreductase expressed in Escherichia coli-mediated (4-(hydroxyamino)phenyl)(morpholino)methanone metabolite formation by measuring retention time of metabolite at 100 uM incubated for 15 mins by HPLC analysis. Format: ADME. The following applies: 0.25 h. Summed up: (§4)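 Recombinant Ssap-NtrB, Ni-column purified, was used at 2.5 µg/mL. Substrate at 100 µM was reacted with 200 µM NADH in 25 mM Tris/Cl pH 7.5 with 10% DMSO at 25 °C for 15 min. The reaction was stopped 1:1 with cold acetonitrile and run on C18 RP-HPLC at 1 mL/min with a 20–80% ACN gradient. Peaks were detected at 254 and 340 nm.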

Series [20] relates to PC-3. The series can be described thus: Cytotoxicity in human PC3 cells assessed as reduction in cell viability at 180 nM measured after 48 hrs by SRB assay. Format: cell-based. Particulars: pc-3, 48 h, 0.18 µM. In short, it runs like this:
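They were exposed for 48 h to prodrug alone at 180 nM final, without enzyme or NADH, with 25 mM Tris-HCl as vehicle control. Cells were fixed with 12.5% TCA for 1 h at 4 °C, stained with 0.4% SRB and read at 492 nm as % cell survival, in triplicate.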
A general note: The SRB assay estimates cell density from bound dye.

The target of series [21] is T2, Putative nitroreductase. The series is described as follows: Prodrug conversion assessed Staphylococcus saprophyticus nitroreductase expressed in Escherichia coli-mediated PP (4-(hydroxyamino)phenyl)(piperidin-1-yl)methanone metabolite formation by measuring retention time of metabolite at 100 uM incubated for 15 mins by HPLC analysis. The following applies: 0.25 h. The class given is ADME. Summed up: as §4

Series [22] in a line: Solubility of the compound in 15% DMSO. Format: physicochemical.
Series [23] addresses T2, Putative nitroreductase. The series can be described thus: Substrate activity at Staphylococcus saprophyticus nitroreductase expressed in Escherichia coli assessed as retention time […] at 100 uM by HPLC analysis (0 to 5 mins at 20 % ACN, 15 to 22 min at 80% ACN, 27-32 AT 20% ACN). The class given is ADME.
In series [24] the target is T3, Staphylococcus saprophyticus nitroreductase. The series can be described thus: Substrate activity at Staphylococcus saprophyticus nitroreductase expressed in Escherichia coli assessed as half life […] at 100 uM by HPLC analysis (0 to 5 mins at 20 % ACN, 15 to 22 min at 80% ACN, 27-32 AT 20% ACN). The class given is ADME.
Series [25] relates to PC-3. The series is described as follows: Cytotoxicity against human PC3 cells assessed as reduction in cell viability measured after 48 hrs in presence of Staphylococcus saprophyticus nitroreductase and NADH by SRB assay. Format: cell-based. The following applies: PC-3, 48 h. In short, it runs like this: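 Prodrug at 180, 18 or 1.8 nM was premixed with Ssap-NtrB (31 µg/mL final) and NADH (600 µM final; 900 µM for CB1954) in 25 mM Tris-HCl pH 7.5, then added for 48 h under aerobic conditions. Cells were fixed with 12.5% TCA, stained with SRB and read at 492 nm, in triplicate.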

pIC50: −log10 of the molar value.

Consider `NC(=O)c1cc(N(CCCl)CCCl)c([N+](=O)[O-])cc1[N+](=O)[O-]`, for which the Km in [1] came to 2500 µM; in [3], 82.4 µM. The Kcat on Putative nitroreductase [2] is 0.8 s⁻¹. The Kcat/Km in series [4] came to 10560 M⁻¹ s⁻¹; on Putative nitroreductase [5] it was 9350 M⁻¹ s⁻¹. Further, in [6], the “fold change (FC)” value is listed as 1.89.
Take `CCN(C(C)=O)c1cc([N+](=O)[O-])cc([N+](=O)[O-])c1`: the Drug metabolism result at Putative nitroreductase [7], on Putative nitroreductase [11], on Putative nitroreductase [13], on Putative nitroreductase [14] and at Putative nitroreductase [17] was “Metabolite_Detected” each time. The viability at 48 h, up to 150 µM was more than 80% in [8], more than 80% in series [15] and 51 to 80% in [18]. Also, the half-life in series [9] and in series [16] was less than 1.2 min each time. The Retention_time at Putative nitroreductase [10] turned out to be 16.85 min; on Putative nitroreductase [12], 14.55 min.
As to `O=C(c1ccc(NO)cc1)N1CCOCC1`, the Retention_time at Putative nitroreductase [19] is listed as 11.71 min.
As for `O=C(c1ccc([N+](=O)[O-])cc1)N1CCOCC1`, in the series on PC-3 [20], the Activity entry is reported as “Non-Toxic”. For the same compound, the viability at 48 h, up to 150 µM in series [8], in series [15] and in series [18] was more than 80% throughout. Further, at Putative nitroreductase [21], the Retention time worked out at 16 min. Further, in [22], the solubility entry is on record as “Soluble”. Further, the Retention_time at Putative nitroreductase [23] is on record as 15.17 min. Also, the half-life in series [24] is less than 15 min. For the same compound, the pIC50 in the series with PC-3 [25] was 8.74.
